{"source": "ChEMBL document CHEMBL1795205", "about": "“The new 5- or 6-azapyrimidine and cyanuric acid derivatives of l-ascorbic acid bearing the free C-5 hydroxy or C-4 amino group at the ethylenic spacer: CD-spectral absolute configuration determination and biological activity evaluations” (Eur J Med Chem, 2011)", "key": {"HeLa [1]": {"tested_on": "HeLa", "assay": "Induction of cell cycle arrest in human HeLa cells assessed as accumulation at G1 phase at 1 uM after 24 hrs by flow cytometry relative to control", "type": "functional", "summary_of_the_method": "(§1)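 Cells were seeded at 3×10⁵ per well in 6-well plates and treated after overnight incubation for 24 and 48 h. They were trypsinized, washed three times in PBS, fixed in cold ethanol and stored at −20 °C. Pellets were washed twice in PBS and treated with RNase A at 37 °C for 15 min, then stained with PI for 30 min in the dark. DNA content was measured by flow cytometry.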"}, "SW-620 [2]": {"tested_on": "SW-620", "assay": "Induction of cell cycle arrest in human SW620 cells assessed as accumulation at G1 phase at 1 uM after 24 hrs by flow cytometry (reference value: 51.6 +/- 0.07%)", "type": "functional"}, "MIA PaCa-2 [3]": {"tested_on": "MIA PaCa-2", "assay": "Induction of cell cycle arrest in human MIAPaCa2 cells assessed as accumulation at G2/M phase at 5 uM after 48 hrs by flow cytometry (reference value: 9.35 +/- 0.92%)", "type": "functional"}, "MIA PaCa-2 [4]": {"tested_on": "MIA PaCa-2", "assay": "Induction of cell cycle arrest in human MIAPaCa2 cells assessed as accumulation at G1 phase at 5 uM after 24 hrs by flow cytometry (reference value: 55.4 +/- 0.01%)", "type": "functional"}, "SW-620 [5]": {"tested_on": "SW-620", "assay": "Induction of cell cycle arrest in human SW620 cells assessed as accumulation at subG1 phase at 1 uM after 24 hrs by flow cytometry (reference value: 0.37 +/- 0.36%)", "type": "functional"}, "MIA PaCa-2 [6]": {"tested_on": "MIA PaCa-2", "assay": "Induction of cell cycle arrest in human MIAPaCa2 cells assessed as accumulation at G1 phase at 5 uM after 48 hrs by flow cytometry (reference value: 44.7 +/- 7.21%)", "type": "functional"}, "SW-620 [7]": {"tested_on": "SW-620", "assay": "Induction of cell cycle arrest in human SW620 cells assessed as accumulation at subG1 phase at 1 uM after 48 hrs by flow cytometry (reference value: 0.18 +/- 0.036%)", "type": "functional"}, "MIA PaCa-2 [8]": {"tested_on": "MIA PaCa-2", "assay": "Induction of cell cycle arrest in human MIAPaCa2 cells assessed as accumulation at G2/M phase at 1 uM after 48 hrs by flow cytometry (reference value: 9.35 +/- 0.92%)", "type": "functional"}, "HeLa [9]": {"tested_on": "HeLa", "assay": "Induction of cell cycle arrest in human HeLa cells assessed as accumulation at S phase at 5 uM after 48 hrs by flow cytometry relative to control", "type": "functional", "summary_of_the_method": "as §1"}, "HeLa [10]": {"tested_on": "HeLa", "assay": "Induction of cell cycle arrest in human HeLa cells assessed as accumulation at S phase at 1 uM after 24 hrs by flow cytometry relative to control", "type": "functional", "summary_of_the_method": "as §1"}, "MIA PaCa-2 [11]": {"tested_on": "MIA PaCa-2", "assay": "Induction of apoptosis in human MIAPaCa2 cells at 1 to 5 uM after 24 to 48 hrs by annexin V-/PI staining"}, "HeLa [12]": {"tested_on": "HeLa", "assay": "Induction of apoptosis in human HeLa cells at 1 to 5 uM after 24 to 48 hrs by annexin V/PI staining", "type": "functional, cell-based", "summary_of_the_method": "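Cells were seeded on slides, incubated 24 h, then exposed to compound for 24 and 48 h. They were washed with PBS and binding buffer, incubated with annexin-V for 10 min, washed with binding buffer, and stained with PI.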"}, "HeLa [13]": {"tested_on": "HeLa", "assay": "Induction of cell cycle arrest in human HeLa cells assessed as accumulation at subG1 phase at 5 uM after 24 hrs by flow cytometry relative to control", "type": "functional", "summary_of_the_method": "as §1"}, "SW-620 [14]": {"tested_on": "SW-620", "assay": "Cytostatic activity against human SW620 cells assessed as inhibition of cell proliferation after 72 hrs by MTT assay", "type": "functional, cell-based", "conditions": "SW-620, 72 h", "summary_of_the_method": "(§2)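 Monolayer cells grown in DMEM with 10% FBS were seeded on day 0 at 3000–6000 cells/well, set by each line's doubling time. Agents were added the next step in five 10-fold dilutions (0.01–100) for 72 h, with DMSO ≤0.1% and a solvent control. MTT absorbance was converted to percentage growth versus untreated wells on the same plate. Where all PGs exceeded 50, the top concentration was reported as \">\". ANOVA/Tukey, p<0.05.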"}, "SW-620 [15]": {"tested_on": "SW-620", "assay": "Induction of cell cycle arrest in human SW620 cells assessed as accumulation at S phase at 1 uM after 24 hrs by flow cytometry (reference value: 37.7 +/- 0.01%)", "type": "functional"}, "SW-620 [16]": {"tested_on": "SW-620", "assay": "Induction of cell cycle arrest in human SW620 cells assessed as accumulation at G1 phase at 5 uM after 24 hrs by flow cytometry (reference value: 51.6 +/- 0.07%)", "type": "functional"}, "MIA PaCa-2 [17]": {"tested_on": "MIA PaCa-2", "assay": "Induction of cell cycle arrest in human MIAPaCa2 cells assessed as accumulation at G1 phase at 1 uM after 24 hrs by flow cytometry (reference value: 55.4 +/- 0.01%)", "type": "functional", "summary_of_the_method": "as §1"}, "MIA PaCa-2 [18]": {"tested_on": "MIA PaCa-2", "assay": "Induction of cell cycle arrest in human MIAPaCa2 cells assessed as accumulation at subG1 phase at 1 uM after 24 hrs by flow cytometry (reference value: 0.32 +/- 0.009%)", "type": "functional"}, "MCF7": {"tested_on": "MCF7", "assay": "Cytostatic activity against human MCF7 cells assessed as inhibition of cell proliferation after 72 hrs by MTT assay", "type": "functional, cell-based", "conditions": "MCF7, 72 h", "summary_of_the_method": "as §2"}, "MIA PaCa-2 [19]": {"tested_on": "MIA PaCa-2", "assay": "Induction of cell cycle arrest in human MIAPaCa2 cells assessed as accumulation at S phase at 1 uM after 24 hrs by flow cytometry (reference value: 34.3 +/- 0.07%)", "type": "functional"}, "SW-620 [20]": {"tested_on": "SW-620", "assay": "Induction of cell cycle arrest in human SW620 cells assessed as accumulation at G1 phase at 1 uM after 48 hrs by flow cytometry (reference value: 46.6 +/- 4.88%)", "type": "functional"}, "HeLa [21]": {"tested_on": "HeLa", "assay": "Induction of cell cycle arrest in human HeLa cells assessed as accumulation at G2/M phase at 5 uM after 24 hrs by flow cytometry relative to control", "type": "functional", "summary_of_the_method": "as §1"}, "MIA PaCa-2 [22]": {"tested_on": "MIA PaCa-2", "assay": "Induction of cell cycle arrest in human MIAPaCa2 cells assessed as accumulation at G1 phase at 1 uM after 48 hrs by flow cytometry (reference value: 44.7 +/- 7.21%)", "type": "functional"}, "SW-620 [23]": {"tested_on": "SW-620", "assay": "Induction of cell cycle arrest in human SW620 cells assessed as accumulation at G2/M phase at 1 uM after 24 hrs by flow cytometry (reference value: 10.7 +/- 0.07%)", "type": "functional"}, "HeLa [24]": {"tested_on": "HeLa", "assay": "Induction of cell cycle arrest in human HeLa cells assessed as accumulation at G2/M phase at 1 uM after 48 hrs by flow cytometry relative to control", "type": "functional", "summary_of_the_method": "as §1"}}, "note": "Calls of active or inactive are those of the source. The calls are words filed in the database; no cut-off is given here."}
{"compound": "Nc1ncn(C/C=C2\\OC(=O)C(OCc3ccccc3)=C2OCc2ccccc2)c(=O)n1", "values": [{"measurement": "Activity", "setting": "HeLa [1]", "result": 29.4, "unit": "%"}, {"measurement": "Activity", "setting": "SW-620 [2]", "result": 41.3, "unit": "%"}, {"measurement": "Activity", "setting": "MIA PaCa-2 [3]", "result": 10.2, "unit": "%"}, {"measurement": "Activity", "setting": "MIA PaCa-2 [4]", "result": 35.6, "unit": "%"}, {"measurement": "Activity", "setting": "SW-620 [5]", "result": 0.56, "unit": "%"}, {"measurement": "Activity", "setting": "MIA PaCa-2 [6]", "result": 29, "unit": "%"}, {"measurement": "Activity", "setting": "SW-620 [7]", "result": 0.05, "unit": "%"}, {"measurement": "Activity", "setting": "MIA PaCa-2 [8]", "result": 12.9, "unit": "%"}, {"measurement": "Activity", "setting": "HeLa [9]", "result": 62.3, "unit": "%"}, {"measurement": "Activity", "setting": "HeLa [10]", "result": 58.8, "unit": "%"}, {"measurement": "Activity", "setting": "MIA PaCa-2 [11]", "result": "inactive"}, {"measurement": "Activity", "setting": "HeLa [12]", "result": "inactive"}, {"measurement": "Activity", "setting": "HeLa [13]", "result": 0, "unit": "%"}, {"measurement": "IC50", "setting": "SW-620 [14]", "result": 5.62, "unit": "µM"}, {"measurement": "Activity", "setting": "SW-620 [15]", "result": 50.5, "unit": "%"}, {"measurement": "Activity", "setting": "SW-620 [16]", "result": 24.1, "unit": "%"}, {"measurement": "Activity", "setting": "MIA PaCa-2 [17]", "result": 55.6, "unit": "%"}, {"measurement": "Activity", "setting": "MIA PaCa-2 [18]", "result": 0.2, "unit": "%"}, {"measurement": "IC50", "setting": "MCF7", "result": 3.49, "unit": "µM"}, {"measurement": "Activity", "setting": "MIA PaCa-2 [19]", "result": 29.5, "unit": "%"}, {"measurement": "Activity", "setting": "SW-620 [20]", "result": 23.2, "unit": "%"}, {"measurement": "Activity", "setting": "HeLa [21]", "result": 11.5, "unit": "%"}, {"measurement": "Activity", "setting": "MIA PaCa-2 [22]", "result": 22.9, "unit": "%"}, {"measurement": "Activity", "setting": "SW-620 [23]", "result": 8.15, "unit": "%"}, {"measurement": "Activity", "setting": "HeLa [24]", "result": 14.4, "unit": "%"}]}
